# From ChEMBL document CHEMBL4038305, “Benzoxaborole Antimalarial Agents. Part 5. Lead Optimization of Novel Amide Pyrazinyloxy Benzoxaboroles and Identification of a Preclinical Candidate” (J Med Chem, 2017)
# Experiments:
# Plasmodium berghei [1] = test: Antimalarial activity against Plasmodium berghei infected in Swiss Webster mouse assessed as mouse survival rate at 100 mg/kg administered once daily via oral gavage for 4 consecutive days beginning 1 hr after infection measured on day 10 post infection relative to control; type: functional
# Method in brief: (§1)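 Mice given an intraperitoneal injection of P. berghei-infected erythrocytes taken from a previously infected animal. Oral dosing once daily for 4 consecutive days, starting 1 h after infection. Vehicle: polyethylene glycol 300/propylene glycol/water (weight ratio 55/25/20). Percent survival recorded daily from day 4 to day 20. Chloroquine 30 mg/kg and vehicle-only groups served as controls.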
# Plasmodium berghei [2] = test: Antimalarial activity against Plasmodium berghei infected in Swiss Webster mouse assessed as mouse survival rate at 33 mg/kg administered once daily via oral gavage for 4 consecutive days beginning 1 hr after infection measured on day 8 post infection relative to control; type: functional
# Method in brief: (§2)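 P. berghei-infected erythrocytes taken from a previously infected mouse were injected intraperitoneally. Oral dosing, once daily for 4 consecutive days, began 1 h after infection, in polyethylene glycol 300/propylene glycol/water (55/25/20 by weight). Chloroquine at 30 mg/kg was the positive control, with a vehicle-only group. Percent survival was recorded daily from day 4 to day 20.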
# Plasmodium berghei [3] = test: Antimalarial activity against Plasmodium berghei infected in Swiss Webster mouse assessed as mouse survival rate at 33 mg/kg administered once daily via oral gavage for 4 consecutive days beginning 1 hr after infection measured on day 6 post infection relative to control; type: functional; method in brief: as §2
# Plasmodium berghei [4] = test: Antimalarial activity against Plasmodium berghei infected in Swiss Webster mouse assessed as mouse survival rate at 100 mg/kg administered once daily via oral gavage for 4 consecutive days beginning 1 hr after infection measured on day 13 post infection relative to control; type: functional; method in brief: as §1
# Plasmodium berghei [5] = test: Antimalarial activity against Plasmodium berghei infected in Swiss Webster mouse assessed as mouse survival rate at 3 mg/kg administered once daily via oral gavage for 4 consecutive days beginning 1 hr after infection measured on day 4 post infection relative to control; type: functional; method in brief: as §2
# Plasmodium berghei [6] = test: Antimalarial activity against Plasmodium berghei infected in Swiss Webster mouse assessed as mouse survival rate at 1 mg/kg administered once daily via oral gavage for 4 consecutive days beginning 1 hr after infection measured on day 6 post infection relative to control; type: functional; method in brief: as §1
# Plasmodium berghei [7] = test: Antimalarial activity against Plasmodium berghei infected in Swiss Webster mouse assessed as mouse survival rate at 100 mg/kg administered once daily via oral gavage for 4 consecutive days beginning 1 hr after infection measured on day 11 post infection relative to control; type: functional; method in brief: as §1
# Plasmodium berghei [8] = test: Antimalarial activity against Plasmodium berghei infected in Swiss Webster mouse assessed as mouse survival rate at 33 mg/kg administered once daily via oral gavage for 4 consecutive days beginning 1 hr after infection measured on day 9 post infection relative to control; type: functional; method in brief: as §2
# Plasmodium berghei [9] = test: Antimalarial activity against Plasmodium berghei infected in Swiss Webster mouse assessed as mouse survival rate at 33 mg/kg administered once daily via oral gavage for 4 consecutive days beginning 1 hr after infection measured on day 7 post infection relative to control; type: functional; method in brief: as §2
# Plasmodium berghei [10] = test: Antimalarial activity against Plasmodium berghei infected in Swiss Webster mouse assessed as mouse survival rate at 11 mg/kg administered once daily via oral gavage for 4 consecutive days beginning 1 hr after infection measured on day 4 post infection relative to control; type: functional; method in brief: as §2
# Plasmodium berghei [11] = test: Antimalarial activity against Plasmodium berghei infected in Swiss Webster mouse assessed as mouse survival rate at 33 mg/kg administered once daily via oral gavage for 4 consecutive days beginning 1 hr after infection measured on day 4 post infection relative to control; type: functional; method in brief: as §2
# Plasmodium berghei [12] = test: Antimalarial activity against Plasmodium berghei infected in Swiss Webster mouse assessed as mouse survival rate at 33 mg/kg administered once daily via oral gavage for 4 consecutive days beginning 1 hr after infection measured on day 5 post infection relative to control; type: functional; method in brief: as §2
# Plasmodium berghei [13] = test: Antimalarial activity against Plasmodium berghei infected in Swiss Webster mouse assessed as mouse survival rate at 100 mg/kg administered once daily via oral gavage for 4 consecutive days beginning 1 hr after infection measured on day 8 post infection relative to control; type: functional; method in brief: as §1
# Plasmodium falciparum [14] = test: Antimalarial activity against chloroquine-resistant Plasmodium falciparum W2 infected in human erythrocytes after 48 hrs by YOYO-1 dye based flow cytometric analysis; type: functional, cell-based; details: W2, 48 h
# Method in brief: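 P. falciparum W2 cultures were exposed to the compound for 48 h, with artemisinin and chloroquine as reference controls. IC50 was taken from two independent replicates.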
# Plasmodium berghei [15] = test: Antimalarial activity against Plasmodium berghei infected in Swiss Webster mouse assessed as mouse survival rate at 100 mg/kg administered once daily via oral gavage for 4 consecutive days beginning 1 hr after infection measured on day 7 post infection relative to control; type: functional; method in brief: as §1
# Plasmodium berghei [16] = test: Antimalarial activity against Plasmodium berghei infected in Swiss Webster mouse assessed as mouse survival rate at 100 mg/kg administered once daily via oral gavage for 4 consecutive days beginning 1 hr after infection measured on day 9 post infection relative to control; type: functional; method in brief: as §1
# Plasmodium berghei [17] = test: Antimalarial activity against Plasmodium berghei infected in Swiss Webster mouse assessed as mouse survival rate at 11 mg/kg administered once daily via oral gavage for 4 consecutive days beginning 1 hr after infection measured on day 5 post infection relative to control; type: functional; method in brief: as §2
# Plasmodium berghei [18] = test: Antimalarial activity against Plasmodium berghei infected in Swiss Webster mouse assessed as mouse survival rate at 1 mg/kg administered once daily via oral gavage for 4 consecutive days beginning 1 hr after infection measured on day 7 post infection relative to control; type: functional; method in brief: as §1
# Plasmodium berghei [19] = test: Antimalarial activity against Plasmodium berghei infected in Swiss Webster mouse assessed as mouse survival rate at 3 mg/kg administered once daily via oral gavage for 4 consecutive days beginning 1 hr after infection measured on day 7 post infection relative to control; type: functional; method in brief: as §2
# Plasmodium berghei [20] = test: Antimalarial activity against Plasmodium berghei infected in Swiss Webster mouse assessed as mouse survival rate at 100 mg/kg administered once daily via oral gavage for 4 consecutive days beginning 1 hr after infection measured on day 14 post infection relative to control; type: functional; method in brief: as §1
# Plasmodium berghei [21] = test: Antimalarial activity against Plasmodium berghei infected in Swiss Webster mouse assessed as mouse survival rate at 11 mg/kg administered once daily via oral gavage for 4 consecutive days beginning 1 hr after infection measured on day 6 post infection relative to control; type: functional; method in brief: as §2
# Plasmodium berghei [22] = test: Antimalarial activity against Plasmodium berghei infected in Swiss Webster mouse assessed as mouse survival rate at 100 mg/kg administered once daily via oral gavage for 4 consecutive days beginning 1 hr after infection measured on day 5 post infection relative to control; type: functional; method in brief: as §1
# Plasmodium falciparum [23] = test: Antimalarial activity against chloroquine-sensitive Plasmodium falciparum 3D7 infected in human erythrocytes assessed as reduction in [3H]-hypoxanthine incorporation preincubated for 24 hrs followed by [3H]-hypoxanthine addition measured after 24 hrs by scintillation counting method; type: functional, cell-based
# Method in brief: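 P. falciparum 3D7 cultures were exposed to the compound for 48 h, with atovaquone as the reference control. IC50 was taken from three replicates.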
# Plasmodium berghei [24] = test: Antimalarial activity against Plasmodium berghei infected in Swiss Webster mouse assessed as mouse survival rate at 100 mg/kg administered once daily via oral gavage for 4 consecutive days beginning 1 hr after infection measured on day 4 post infection relative to control; type: functional; method in brief: as §1
# Plasmodium berghei [25] = test: Antimalarial activity against Plasmodium berghei infected in Swiss Webster mouse assessed as mouse survival rate at 3 mg/kg administered once daily via oral gavage for 4 consecutive days beginning 1 hr after infection measured on day 6 post infection relative to control; type: functional; method in brief: as §2
# Plasmodium berghei [26] = test: Antimalarial activity against Plasmodium berghei infected in Swiss Webster mouse assessed as mouse survival rate at 3 mg/kg administered once daily via oral gavage for 4 consecutive days beginning 1 hr after infection measured on day 5 post infection relative to control; type: functional; method in brief: as §2
# Plasmodium berghei [27] = test: Antimalarial activity against Plasmodium berghei infected in Swiss Webster mouse assessed as mouse survival rate at 1 mg/kg administered once daily via oral gavage for 4 consecutive days beginning 1 hr after infection measured on day 5 post infection relative to control; type: functional; method in brief: as §1
# Plasmodium berghei [28] = test: Antimalarial activity against Plasmodium berghei infected in Swiss Webster mouse assessed as mouse survival rate administered once daily via oral gavage for 4 consecutive days beginning 1 hr after infection measured on day 4 post infection; type: functional; method in brief: as §1
# Plasmodium berghei [29] = test: Antimalarial activity against Plasmodium berghei infected in Swiss Webster mouse assessed as mouse survival rate at 100 mg/kg administered once daily via oral gavage for 4 consecutive days beginning 1 hr after infection measured on day 6 post infection relative to control; type: functional; method in brief: as §1
# Plasmodium berghei [30] = test: Antimalarial activity against Plasmodium berghei infected in Swiss Webster mouse assessed as mouse survival rate at 1 mg/kg administered once daily via oral gavage for 4 consecutive days beginning 1 hr after infection measured on day 4 post infection relative to control; type: functional; method in brief: as §1
# Plasmodium berghei [31] = test: Antimalarial activity against Plasmodium berghei infected in Swiss Webster mouse assessed as mouse survival rate at 100 mg/kg administered once daily via oral gavage for 4 consecutive days beginning 1 hr after infection measured on day 12 post infection relative to control; type: functional; method in brief: as §1
# Plasmodium berghei [32] = test: Antimalarial activity against Plasmodium berghei infected in Swiss Webster mouse assessed as mouse survival rate at 11 mg/kg administered once daily via oral gavage for 4 consecutive days beginning 1 hr after infection measured on day 7 post infection relative to control; type: functional; method in brief: as §2
structure (smiles),measurement,setting,value
Cc1c(Oc2cnc(C(=O)N[C@@H](CO)C(C)C)cn2)ccc2c1B(O)OC2,survival at 100 mg/kg,Plasmodium berghei [1],40%
same,survival at 33 mg/kg,Plasmodium berghei [2],80%
same,survival at 33 mg/kg,Plasmodium berghei [3],100%
same,survival at 100 mg/kg,Plasmodium berghei [4],40%
same,survival at 3 mg/kg,Plasmodium berghei [5],100%
same,survival at 1 mg/kg,Plasmodium berghei [6],100%
same,survival at 100 mg/kg,Plasmodium berghei [7],40%
same,survival at 33 mg/kg,Plasmodium berghei [8],0%
same,survival at 33 mg/kg,Plasmodium berghei [9],80%
same,survival at 11 mg/kg,Plasmodium berghei [10],100%
same,survival at 33 mg/kg,Plasmodium berghei [11],100%
same,survival at 33 mg/kg,Plasmodium berghei [12],100%
same,survival at 100 mg/kg,Plasmodium berghei [13],100%
same,IC50,Plasmodium falciparum [14],0.149 µM
same,survival at 100 mg/kg,Plasmodium berghei [15],100%
same,survival at 100 mg/kg,Plasmodium berghei [16],100%
same,survival at 11 mg/kg,Plasmodium berghei [17],100%
same,survival at 1 mg/kg,Plasmodium berghei [18],0%
same,survival at 3 mg/kg,Plasmodium berghei [19],0%
same,survival at 100 mg/kg,Plasmodium berghei [20],40%
same,survival at 11 mg/kg,Plasmodium berghei [21],100%
same,survival at 100 mg/kg,Plasmodium berghei [22],100%
same,IC50,Plasmodium falciparum [23],0.466 µM
same,survival at 100 mg/kg,Plasmodium berghei [24],100%
same,survival at 3 mg/kg,Plasmodium berghei [25],100%
same,survival at 3 mg/kg,Plasmodium berghei [26],100%
same,survival at 1 mg/kg,Plasmodium berghei [27],100%
same,ED90,Plasmodium berghei [28],26.7 mg/kg
same,survival at 100 mg/kg,Plasmodium berghei [29],100%
same,survival at 1 mg/kg,Plasmodium berghei [30],100%
same,survival at 100 mg/kg,Plasmodium berghei [31],40%
same,survival at 11 mg/kg,Plasmodium berghei [32],0%
